Several values for one entry are separate records, joined by “and”; a condition that tells them apart may be missing. Identical values can stand only once. Where no end group is shown, it is not given here.
Legend:
[1] = Ca^2+ association constants of chromophoric chelators; format: binding; settings: 20 °C, 20 mM Tris-HCl pH 6.8, 100 mM NaCl
[2] = target: Lethocerus troponin C, F2 isoform (Lethocerus); test: other fluorescence titration
[3] = target: Lethocerus troponin C, F1 isoform (Lethocerus); test: other fluorescence titration
[4] = target: T1, F2 TnC (Lethocerus indicus, UniProt Q868D3); test: TnH peptide binding to F2 TnC by competition with melittin; settings: 20 °C, 20 mM Tris-HCl pH 6.8, 100 mM NaCl
T1 sequence (Q868D3 1-158): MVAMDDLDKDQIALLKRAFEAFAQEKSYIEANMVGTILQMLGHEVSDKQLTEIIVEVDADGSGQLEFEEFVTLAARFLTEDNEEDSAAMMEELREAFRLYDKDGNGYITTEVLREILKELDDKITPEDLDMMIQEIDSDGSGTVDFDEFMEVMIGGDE
How it was run: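 Recombinant F2 TnC was expressed in E. coli BL21(DE3), purified on Ni-NTA, His-tag cleaved with TEV, then purified by gel filtration. Melittin (0.33 μM) plus F2 TnC (1.4 μM with 1 mM Ca2+) was titrated with synthetic test peptides (TnH fragments). Binding was read by melittin Trp fluorescence (excitation 280 nm, emission 290–400 nm) at 20 °C, pH 6.8 Tris/100 mM NaCl; Mg2+ was 5 mM.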

[5] = target: T2, F1 TnC (Lethocerus indicus, UniProt Q868D4); test: TnH peptide binding to F1 TnC by competition with melittin; settings: 20 °C, 20 mM Tris-HCl pH 6.8, 100 mM NaCl
T2 sequence (Q868D4 1-158): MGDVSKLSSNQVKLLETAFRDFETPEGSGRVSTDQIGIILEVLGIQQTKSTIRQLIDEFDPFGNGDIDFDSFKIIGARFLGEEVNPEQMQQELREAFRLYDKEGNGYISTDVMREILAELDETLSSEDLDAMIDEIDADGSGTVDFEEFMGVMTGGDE
How it was run: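 Competition assay: mixtures of melittin and F1 TnC were titrated with synthetic test peptides (TnH fragments; >95% HPLC, sequences MALDI-verified). Displacement was followed by melittin Trp fluorescence (excitation 280 nm, emission 290–400 nm). Conditions were 20 °C, 20 mM Tris-HCl pH 6.8, 100 mM NaCl, with 1 mM Ca2+, 5 mM Mg2+, or both.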

[6] = target: T2, F1 TnC; settings: C lobe of F1 TnC, essentially Ca^2+ independent; cited from earlier work
[7] = 1 mM Ca^2+ and 5 mM Mg^2+, competition with melittin
[8] = 5 mM Mg^2+, competition with melittin

O=C(O)CN(CC(=O)O)c1ccc(Br)cc1OCCOc1cc(Br)ccc1N(CC(=O)O)CC(=O)O [5,5′-dibromo BAPTA]
Equilibrium association constant for Ca^2+ (KCa) [1]: (6.3 ± 0.5) × 10^5 M^−1

O=C(O)CN(CC(=O)O)c1ccccc1OCCOc1cc([N+](=O)[O-])ccc1N(CC(=O)O)CC(=O)O [5-nitro BAPTA]
Equilibrium association constant for Ca^2+ (KCa) [1]: (4.1 ± 0.3) × 10^4 M^−1

Melittin from honey bee venom (from UniProt P01501 44-70) (peptide)
Kd [2]: 0.84 µM and 0.19 µM and 0.77 µM
Kd [3]: 0.041 µM and 0.0083 µM and 0.032 µM

TnH(30−61) peptide of Lethocerus troponin H
Kd [3]: 0.0013 µM and 0.0019 µM and 0.0022 µM

TnH(126−159) peptide of Lethocerus troponin H
Kd [3]: 12.2 µM and 3.7 µM and 9.1 µM

YDLNSQVNDLRGKFVKPTLKKVSKYENKFAKLQKK [TnH(126−159)]
Kd [4, 7]: 3.5 ± 0.8 µM
Kd ([4]; 1 mM Ca^2+, competition with melittin 0.33 μM, F2 TnC 1.4 μM): 3.1 ± 0.8 µM
Kd [4, 8]: 13.5 ± 3.5 µM
Kd ([5]; 1 mM Ca^2+): 3.7 ± 1.1 µM
Kd ([5]; 5 mM Mg^2+): 9.1 ± 3.2 µM
Kd ([5]; metal: none (0.2 mM EGTA)): 12.2 ± 3.4 µM
Equilibrium dissociation constant range for F1 TnC [6]: in the micromolar range

YKAKKAKKGFMTPERKKKLRLLLRKKAAEELKK [TnH(30−61)]
Kd ([4]; 1 mM Ca^2+ (holo), competition with melittin 0.33 μM, F2 TnC 1.4 μM): 0.0078 ± 0.00015 µM
Kd [4, 7]: 0.0067 ± 0.0009 µM
Kd [4, 8]: 0.0385 ± 0.0052 µM
Kd ([5]; 1 mM Ca^2+ and 5 mM Mg^2+): 0.0013 ± 0.0004 µM
Kd ([5]; 1 mM Ca^2+): 0.0009 ± 0.0002 µM
Kd ([5]; 5 mM Mg^2+): 0.0022 ± 0.0004 µM
Kd ([5]; metal: none (0.2 mM EGTA)): 0.0019 ± 0.0006 µM
Equilibrium dissociation constant range for F1 TnC [6]: in the nanomolar range

Source: publication PMC3057471 (Biochemistry, 2011)
